Arr AP2 block – human beta-arrestin and AP2 interaction inhibition; inhibition, % at 10 µM; FITC-arrestin peptide / GST-AP2 beads, flow cytometry; AP2 beta2 appendage carries R879A mutation; 0.31% of 340,000 active; AID 504490;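 active = inhibition above a set limit, near 3 SD of compounds lacking own fluorescence, cut at about 54% in these data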;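 also: plate controls were DMSO wells for no effect and 5 µM unlabelled arrestin peptide for full effect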
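system = GST-tagged AP2 beta2-adaptin appendage (R879A) on 4 µm glutathione beads | reagent = FITC-labelled arrestin peptide probe, 50 nM final | schedule = compound with beads 12 min RT, then probe 1 h RT | signal = HyperCyt-sampled flow cytometry, FL1 channel, ex 488/em 535 nm | read-out = percent response from loss of bead-bound FITC fluorescence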
PAX8 reporter – lowers PAX8-driven luciferase in RMG-I cells; RMG-I TPO-luciferase reporter, SteadyGlo, 24 h; inhibition, % at 12.6 µM; 1.2% of 360,000 active;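 active = mean replicate inhibition at least 60% with every replicate also reaching 60%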;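 also: luciferase light reporting Pax8 driven TPO promoter activity; plate controls were median of neutral control wells for no effect and mitoxantrone controls for full effect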
PfHsp90 set2 – growth inhibition of yeast expressing Plasmodium Hsp90 | S. cerevisiae expressing PfHsp90, BacTiter-Glo ATP, 48 h; yeast lacking PDR1 and PDR3 efflux regulators | inhibition, % at 9.4 µM | AID 504621 | 0.32% of 310,000 active;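 active = every replicate shows inhibition above about 80%, whatever the replicate mean, limit read from the data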;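 also: 0% = DMSO neutral controls and 100% = 20 µM radicicol positive controls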
N-glyco inh – N-linked glycosylation inhibition | D54 ERlucT glycosylation luciferase reporter, 24 h; percent of 100 nM tunicamycin response | reporter increase, % at 12.5 µM | 0.23% of 360,000 active | AID 588692;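 active = mean luciferase reporter signal, scaled so untreated is 0 and the glycosylation-blocking control 100, at or above a set limit in every replicate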;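 also: luciferase carries N-glycosylation sites so blocking glycosylation raises the light; 0% = median of neutral control wells and 100% = median of 100 nM tunicamycin wells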
Env fusion inh – HIV envelope-mediated fusion inhibition; inhibition, % at 12.3 µM; HeLa-JRFL Env/CEM21 cell fusion, luciferase; 1.1% of 360,000 active;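 active = mean replicate inhibition score of at least 50 and every replicate individually at or above 50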;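 also: 0% = plate neutral controls and 100% = maraviroc near 300 nM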
Rtt109 Vps75 – inhibitors of Candida albicans Rtt109/Vps75 histone acetyltransferase; purified Rtt109/Vps75, ThioGlo CoA-SH fluorescence, 4 h; 0.16% of 330,000 active; inhibition, % at 34.9 µM;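 active = inhibition of at least 50% in every replicate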
Target sequence (Q5AAJ8 whole entry, looked up): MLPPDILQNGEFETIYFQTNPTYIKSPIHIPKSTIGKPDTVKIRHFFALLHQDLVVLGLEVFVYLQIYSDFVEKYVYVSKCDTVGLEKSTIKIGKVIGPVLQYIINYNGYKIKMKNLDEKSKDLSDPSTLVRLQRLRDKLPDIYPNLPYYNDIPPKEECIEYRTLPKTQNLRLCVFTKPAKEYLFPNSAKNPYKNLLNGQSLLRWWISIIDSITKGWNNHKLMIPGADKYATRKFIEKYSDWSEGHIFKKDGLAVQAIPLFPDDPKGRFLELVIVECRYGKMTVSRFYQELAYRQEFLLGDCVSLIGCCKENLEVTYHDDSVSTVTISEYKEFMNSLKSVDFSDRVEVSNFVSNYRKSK
The depositor's hits bear a star; i = inactive; ? = inconclusive; · = no result given; [ ] = another dose, or the depositor's remark. This is a sample that favours compounds with a hit; in the whole collection about 2.3% have one here.

SMILES | Arr AP2 block | PAX8 reporter | PfHsp90 set2 | N-glyco inh | Env fusion inh | Rtt109 Vps75
COc1cc2cnc(-c3ccccc3)c(C(=O)c3ccc(OCc4ccccc4)cc3)c2cc1OC | 6.6 | 35.5 | -15.8 | -1.9 | 4.6 | 9.2
C[C@H]1CN([C@@H](C)CO)C(=O)c2cccc(NC(=O)c3ccncc3)c2O[C@H]1CN(C)C(=O)Nc1ccc(C(F)(F)F)cc1 | · | 11.3 | · | · | 7.7[16.7 µM] | ·
CCN(C[C@H]1N[C@@](C)(C(=O)OC)[C@H]2C(=O)N(Cc3ccccc3)C(=O)[C@@H]12)C(=O)Nc1ccc(F)cc1 | 3.2 | 15.1 | 9.5 | 0.1 | 57.2* | 10.4
Cc1ccc(-n2c(-c3ccc(Cl)cc3)c[n+]3c2CCC3)cc1 | 22.9 | 43.7 | 14.5 | 1.9 | -13.2 | ·
Cc1cccc(-c2cc(C(=O)Nc3sc(C)c(C)c3C(N)=O)c3ccccc3n2)c1 | 20.5 | · | 1.3 | -6.0 | · | -2.8
Cc1cc(C)n(-c2nc3ccccc3nc2N2CCN(S(=O)(=O)c3ccc4ccccc4c3)CC2)n1 | 3.4 | · | · | -6.6 | 56.2* | -9.4
C[C@@H]1CCCCO[C@H](CN(C)S(C)(=O)=O)[C@H](C)CN([C@@H](C)CO)C(=O)c2cc(NC(=O)Nc3ccc4c(c3)OCO4)ccc2O1 | · | · | · | · | 14.2[16.7 µM] | ·
CCCCNC(=O)C[C@H]1C[C@@]2(C(=O)OC)C(=C[C@H](C(C)(C)C)O[C@@H]2C)N(Cc2ccc3c(c2)OCO3)C1=O | · | -7.0 | · | · | 81.9* | ·
Cc1noc(C)c1S(=O)(=O)Nc1ccc2c(c1)C(=O)N([C@@H](C)CO)C[C@H](C)[C@@H](CN(C)Cc1ccccc1)OCCCC[C@H](C)O2 | · | 1.6 | · | · | -12.8[16.7 µM] | ·
COc1ccc(S(=O)(=O)Nc2ccc3c(c2)C(=O)N([C@@H](C)CO)C[C@@H](C)[C@@H](CN(C)Cc2ccc(C(F)(F)F)cc2)OCCCC[C@@H](C)O3)cc1 | · | 104.9* | · | · | 49.2[16.7 µM] | ·
O=C1/C(=C/c2ccccc2F)SC(=S)N1CCC(=O)N1CCCCC1CCO (centres undefined) | 14.9 | 45.4 | 18.5 | -1.3 | -4.9 | 10.4
CCCNC(=O)N1[C@H](CO)[C@@H]2c3ccccc3N(C(=O)Nc3ccc(F)cc3)C[C@@H]21 | · | -17.1 | · | · | · | ·
Cc1cc(C)c(C)c(OC(=O)c2sc(Cl)nc2C)c1 | 10.6 | · | 10.1 | 38.3* | · | 2.3
CN(C)c1ncnc2c1ccn2C1OC(CO)C(O)C1O (centres undefined) | 32.7 | ? | -15.4 | -17.9 | 76.7* | -0.2
CCCNC(=O)N(C)C[C@H]1N[C@@H](CO)[C@@H]1c1ccc(C2=CCCCC2)cc1 | · | 102.9* | · | · | · | ·
NC(=O)CC(NC(=O)Cc1ccc(Cl)cc1)c1ccc(NC2CC3CCC2C3)c([N+](=O)[O-])c1 (centres undefined) | 6.6 | 17.9 | 15.8 | 37.1* | 5.7 | 4.3
CC(C)NC(=O)Nc1ccc2c(c1)CC(=O)N([C@H](C)CO)C[C@@H](C)[C@@H](CN(C)C(=O)Nc1cccc3ccccc13)O2 | · | -5.3 | · | · | 21.1[16.7 µM] | ·
CS(=O)(=O)c1ccc(N)c(SSc2cc(S(C)(=O)=O)ccc2N)c1 | 16.1 | 8.2 | -3.0 | 1.2 | -1.0 | 181.7*
COc1ccc(CNc2oc(-c3cccc4ccccc34)nc2C#N)cc1 | -6.2 | · | -1.0 | -1.7 | · | -4.2
COc1cccc(C(=O)Nc2ccc3c(c2)C(=O)c2ccccc2C3=O)c1 | 9.9 | -129.5 | -20.1 | 34.0* | i | 50.1*
CN(C)c1ccc(/C=C/c2c([N+](=O)[O-])c(=O)n(C)c(=O)n2C)cc1 | 35.2 | 19.4 | 3.4 | -2.4 | 8.3 | 6.5
CN1c2ccccc2N(C)C1c1ccc2c(c1)OCO2 | -5.3 | · | · | 2.3 | 62.8* | -5.2
O=C(NC1CCCC1)c1cc2nc(-c3ccccc3)cc(-c3ccccc3)n2n1 | 2.3 | 9.0 | -14.7 | -3.0 | 18.2 | 13.0
C[C@H](CO)N1C[C@H](C)[C@H](CN(C)S(=O)(=O)c2ccc(Cl)cc2)OCCCC[C@H](C)Oc2ccc(N(C)C)cc2C1=O | · | 53.5 | · | · | -3.0[16.7 µM] | ·
C[C@@H]1CCCCO[C@@H](CN(C)C(=O)Nc2ccc3c(c2)OCO3)[C@H](C)CN([C@@H](C)CO)C(=O)c2cc(NS(=O)(=O)c3ccc(F)cc3)ccc2O1 | · | 2.0 | · | · | 7.5[16.7 µM] | ·
COc1ccc(/C=C/c2nc3ccccc3n2C)cc1 | 8.8 | 88.2* | 22.0 | -21.3 | 43.2 | 6.9
COc1ccc(-n2c(-c3ccc(Br)cc3)c[n+]3c2CCCCC3)cc1 | -5.9 | 84.4* | 8.8 | 1.3 | 38.6 | 12.7
O=C(CCCN1C(=O)/C(=C\c2ccccc2)SC1=S)Nc1ccc(O)cc1 | -21.4 | 76.7* | -17.4 | -3.6 | 24.2 | 18.4
